# Experimental data collected from several papers.
# Protocols differ between the studies behind these lines.
# Target: Interleukin-1 receptor-associated kinase 1 (IRAK1, Homo sapiens, UniProt P51617)
Compound,assay,setting,measurement,result
CS(=O)(=O)c1cc(C2(NC(=O)c3cncc4c3cnn4-c3ccc(F)cc3)CC2)ccn1,"cell-free assay, competition with immobilised ligand",1 µM,remaining binding,87%
CC(C)(C)c1nc(-c2cccc(NS(=O)(=O)c3c(F)cccc3F)c2F)c(-c2ccnc(N)n2)s1,"enzyme activity, inhibitor, radiometric",1 µM,remaining activity,84%
CN(C)CC#Cc1ccc(OCCCc2sc(N3CCc4cccc(C(=O)Nc5nc6ccccc6s5)c4C3)nc2C(=O)O)c(F)c1,"cell-free assay, competition with immobilised ligand",1 µM,remaining binding,100%
CC/C(=N\NC(=O)NCc1cccc(O)c1)c1ccc(O)c(C)c1O,"enzyme activity, inhibitor",0.1 µM,inhibition,-0.6%
CCN(CC)CCNC(=O)c1c(C)[nH]c(/C=C2\C(=O)Nc3ccc(F)cc32)c1C,"enzyme activity, inhibitor",10 µM,inhibition,86%
COc1cc(Nc2cnc(C#N)c(O[C@H](C)CN(C)C)n2)ncc1-c1cnn(C)c1,"enzyme activity, inhibitor, radiometric",1 µM,remaining activity,17%
Oc1cccc(-c2nc(N3CCOCC3)c3oc4ncccc4c3n2)c1,cell-free assay,0.5 µM,remaining signal,84.2%
c1ccc(CNc2nc(N3CCOc4ccccc43)nc3c2CCCC3)cc1,"target engagement in cells, inhibitor, chemoproteomics",20 mM,inhibition,-2.4%
CN(C)C1CCN(CC#Cc2nn(C3CCCC3)c3nc(NCc4ccccc4)ncc23)C1 (centres unmarked),"enzyme activity, inhibitor, FRET",0.1 µM,inhibition,6%
FC(F)(F)Oc1cccc(-c2cnc3ccc(-c4ccncc4)nn23)c1,"enzyme activity, inhibitor, radiometric",5 µM,activity vs control,24%
CCCCNc1ncc2c(-c3ccc(F)cc3)nn(C[C@H]3CC[C@H](N)CC3)c2n1,"target engagement in cells, inhibitor, chemoproteomics",20 mM,inhibition,51.5%
Cc1nc(N2CC[C@@H](O)C2)ncc1-c1cc(C(F)(F)F)cc2[nH]ncc12,"binding, competition with immobilised ligand",1 µM,remaining binding,100%
Cc1cc(NC(=O)c2cccc3cc(-c4cccc5[nH]nc(N)c45)ccc23)ccc1F,"enzyme activity, inhibitor",0.1 µM,activity vs control,100%
Cc1cc(C)c(-n2ccn3nc(-c4cccnc4)cc23)cc1NC(=O)c1cc(C#N)cc(S(F)(F)(F)(F)F)c1,"cell-free assay, competition with immobilised ligand",0.1 µM,remaining binding,87.3%
Cc1sc(C(=O)NC2COC2)cc1-n1cc(NC(=O)Nc2c(F)cccc2Cl)cn1,"enzyme activity, inhibitor",10 µM,remaining activity,79.9%
O=C1NC(=O)c2cc(Nc3ccc(F)cc3)c(Nc3ccc(F)cc3)cc21,cell-free assay,0.5 µM,remaining signal,88.5%
COc1cc(-c2cc(-c3ccc(N4CCNCC4)cc3)cnc2C)cc(OC)c1OC,"enzyme activity, inhibitor",0.1 µM,inhibition,2%
CCCOc1ccc(OC)c(F)c1C(=O)c1ccc(C(=O)N[C@@H]2CNC[C@H]2NC(=O)c2ccc3[nH]ncc3c2)cc1,"enzyme activity, inhibitor",10 µM,remaining activity,49%
NS(=O)(=O)c1cc(NC(=O)C2(c3ccccc3Cl)CC2)ccc1Oc1cccc(Cl)c1,"cell-free assay, competition with immobilised ligand",1 µM,remaining binding,79%
Cc1cnc(NC2CCOCC2)nc1-n1cnc(C(=O)NC(CN)c2cc(F)cc(Cl)c2)c1 (centres unmarked),"enzyme activity, inhibitor, radiometric",1 µM,remaining activity,101%
Cc1ccc(C(=O)NCc2ccsc2)cc1C#Cc1cn(C(C)C)c2ncnc(N)c12,"enzyme activity, inhibitor",1 µM,activity vs control,86%
Cc1ccc(C(=O)Nc2ccc(CN3CCN(C)CC3)c(C(F)(F)F)c2)cc1C#Cc1cnc2cccnn12,"enzyme activity, inhibitor",23.5 nM,remaining activity,54%
COc1cc(/C=C/C(=O)CC(=O)/C=C/c2ccc(O)c(OC)c2)ccc1O,"enzyme activity, inhibitor",1 µM,activity vs control,97%
COCCOc1nc(-c2ccc(Cl)nc2)nc2c1CN(C(=O)c1ncn3ccccc13)CC2,"cell-free assay, competition with immobilised ligand",0.1 µM,remaining binding,100%
N#CCCc1ccc2c(c1)-c1[nH]c3ccc([N+](=O)[O-])cc3c1CC(=O)N2,cell-free assay,0.5 µM,remaining signal,74.9%
O=C(Nc1ccc(Oc2ccc(F)cc2)cc1)N1CCc2ncccc2[C@H]1c1ccc(F)cc1,"cell-free assay, competition with immobilised ligand",1 µM,remaining binding,88%
Cc1ccc(Nc2nccc(N(C)c3ccc4c(C)n(C)nc4c3)n2)cc1S(N)(=O)=O,"enzyme activity, inhibitor",10 µM,inhibition,25%
CCOC(=O)c1cc2cc(-c3cc(C(=O)NCc4ccc(C(=O)O)cc4)nn3C)ccc2[nH]1,"cell-free assay, competition with immobilised ligand",0.1 µM,remaining binding,85%
CNC(=O)c1cc(Oc2ccc(NC(=O)Nc3ccc(Cl)c(C(F)(F)F)c3)cc2)ccn1,"enzyme activity, inhibitor",10 µM,inhibition,60%
